Assay [1] addresses T1, Presenilin-1 (Homo sapiens, UniProt P49768). As to the kind of experiment: Inhibition of gamma-secretase in human SHSY5Y cells expressing human recombinant APP assessed as amyloid beta40 formation by ELISA. In a few lines: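 SH-SY5Y cells overexpressing human APP Swedish variant exposed to compound for 48 h; Aβ40 (and Aβ42) in the cell medium quantified by ELISA, either Meso Scale Discovery or AlphaLISA format. Compounds also cross-screened for inhibition of Notch processing.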
On the technique in general: ELISA stands for enzyme-linked immunosorbent assay.

In assay [2] the target is T1, Presenilin-1. The assay can be described thus: Inhibition of gamma-secretase in human SHSY5Y cells expressing human recombinant APP assessed as amyloid beta42 formation by ELISA. In a few lines: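 SH-SY5Y cells overexpressing human APP Swedish variant were incubated with compound for 48 h. Secreted Aβ42 and Aβ40 were measured by immunoassay (MSD electrochemiluminescence or AlphaLISA).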

The IC50 is the concentration at which inhibition is half-maximal. Turning to `CC(C)[C@H](O)C(=O)N[C@@H](C)C(=O)NC1C(=O)N(C)CCc2ccccc21` (stereo partly drawn) [(2S)-2-hydroxy-3-methyl-N-[(1S)-1-{[(1S)-3-methyl-2-oxo-2,3,4,5-tetrahydro-1H-3-benzazepin-1-yl]carbamoyl}ethyl]butanamide], the half-inhibitory concentration (IC50) at Presenilin-1 [1] and at Presenilin-1 [2] was 0.04 µM in each case.

The values are drawn from BindingDB's records for doi:10.1016/j.bmcl.2009.08.072 (Glaxosmithkline, 2010).
